Screening data (PubChem BioAssay)
The list is not random: actives were taken first. Their share in the collection is about 3.3%.
PMI act: activators of human PMI, primary screen, biochemical, fluorescence intensity, near-Km mannose 6-phosphate. activation factor at 20 µM. Mannose-6-phosphate isomerase (Homo sapiens), P34949. purified human PMI, coupled resazurin fluorescence, 20 min; hits give high values; 1 = vehicle control, 0 substrate-free wells. 0.005% of 190,000 active. AID 1214, 2008;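 active means activation factor of 2 or more at 20 µM, relative to plate controls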
ABCB1 inh: ABCB1 efflux pump inhibitors, primary screen, cell-based, multiplex, flow cytometry, ABCG2 counter-screen; inhibition, % at 6.6 µM; CCRF-Adr cells, JC-1 efflux; ATP-dependent translocase ABCB1 (Homo sapiens), P08183; 0.067% of 190,000 active; in the data active means inhibition above about 40%;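 further: 0% = vehicle and 100% = reference inhibitor; higher value means more JC-1 retained so stronger ABCB1 efflux block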
ROMK primary: ROMK potassium channel modulators, primary screen, cell-based, thallium flux, MLSMR library; ATP-sensitive inward rectifier potassium channel 1 (Homo sapiens), P48048; Tet-inducible ROMK, thallium flux fluorescence; actives lie on both sides; B-score at 10 µM; 2% of 130,000 active;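 active means signal ratio slope over the read window, or its plate-corrected B-score, at least 3 SD from the plate mean, either direction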;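 further: B-score of the F/F0 ratio slope over 7 to 12 s after thallium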
ABCG2 block: ABCG2 efflux pump inhibitors, primary screen, multiplex with ABCB1, IgMXP3 cells, flow cytometry; Broad substrate specificity ATP-binding cassette transporter ABCG2 (Homo sapiens), Q9UNQ0; 0.1% of 190,000 active; AID 1325, 2008; JC-1 efflux; inhibition, % at 6.6 µM;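 active means inhibition above 80%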;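 further: 0% = DMSO and 100% = nicardipine control wells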
Target sequence (Q9UNQ0 whole entry, looked up): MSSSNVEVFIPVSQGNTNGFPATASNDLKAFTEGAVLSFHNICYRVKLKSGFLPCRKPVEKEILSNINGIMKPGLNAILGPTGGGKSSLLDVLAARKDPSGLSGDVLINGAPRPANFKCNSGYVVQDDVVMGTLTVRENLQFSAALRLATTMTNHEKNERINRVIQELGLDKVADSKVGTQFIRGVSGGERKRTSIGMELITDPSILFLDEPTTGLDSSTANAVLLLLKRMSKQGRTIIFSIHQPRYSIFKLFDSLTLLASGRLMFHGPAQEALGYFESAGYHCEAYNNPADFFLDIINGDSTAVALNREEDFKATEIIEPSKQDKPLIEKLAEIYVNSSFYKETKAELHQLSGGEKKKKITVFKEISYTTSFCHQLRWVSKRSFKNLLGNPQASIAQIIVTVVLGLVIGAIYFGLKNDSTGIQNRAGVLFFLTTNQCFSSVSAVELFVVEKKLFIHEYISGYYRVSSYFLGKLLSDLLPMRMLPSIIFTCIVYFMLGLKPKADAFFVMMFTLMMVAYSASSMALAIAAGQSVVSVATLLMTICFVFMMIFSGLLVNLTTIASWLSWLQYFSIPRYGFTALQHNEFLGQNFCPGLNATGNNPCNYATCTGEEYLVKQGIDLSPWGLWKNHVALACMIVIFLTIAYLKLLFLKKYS
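material = IgMXP3 (ABCG2) plus far-red-tagged CCRF-Adr (ABCB1) cells | amount = 3 million cells/mL, equal mix of both lines | also added = JC-1 transporter substrate | dosing = one concentration, 6.6 µM final | schedule = 10 min at 25 °C | measured by = flow cytometric JC-1 green MFI at 530 nm | read-out basis = percent efflux inhibition, scaled nicardipine 100% to DMSO 0%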
Cl transport mod: KCC2 cotransporter modulators, thallium flux, primary screen, cell-based, HEK293 KCC2, FluoZin-2 fluorescence, MLSMR | Solute carrier family 12 member 5 (Homo sapiens), Q9H2X9 | B-score of Tl+ flux slope (higher = more flux/activation; lower = inhibition) at 10 µM | 2.2% of 190,000 active | KCC2 cells, thallium flux FluoZin-2 fluorescence | AID 1456, 2008;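 active means thallium flux slope and its plate-corrected score both differing from the plate sample mean at a set confidence after two filtering rounds, in either direction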;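 further: slope of fluorescence scaled to starting intensity during 10 to 20 s after thallium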
PMI act hi M6P: human PMI activators, high substrate, primary screen, biochemical, fluorescence intensity, near-saturating mannose 6-phosphate; AID 1216, 2008; Mannose-6-phosphate isomerase (Homo sapiens), P34949; 0.34% of 190,000 active; coupled PMI enzyme assay, resazurin fluorescence, 20 min; hits give high values; 1 = untreated enzyme, 0 = substrate-free blank; activation factor at 20 µM;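 active means activation factor of 2 or more at 20 µM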
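test system = human PMI in coupled enzyme assay | medium = HEPES-buffered pH 7.4 with magnesium and detergent | also added = 1.0 mM mannose-6-phosphate substrate with 0.22 mM NADP+ | compound = 20 µM single dose | times = 20 min incubation at room temperature | measured by = resorufin fluorescence (Ex 544/Em 590 nm) from resazurin via diaphorase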
ROMK hit retest: ROMK channel modulator hit retest, confirmation, cell-based, thallium flux, duplicate, resupplied hits. normalized thallium flux (F/F0 slope) at 10 µM. shares compounds with ROMK primary. 54% of 3,000 active. fluorescence ratio; hits give low values;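 active means Flux at 10 µM at least 3 SD below or above vehicle control mean in one or both replicates; inconclusive means no clear call, values can overlap the other calls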
Numbers without * were called inactive.

COCCOC(=O)C1=C(C)NC2=C(C(=O)CCC2)C1c1cc2c(cc1Br)OCO2 (configuration not stated) was read as PMI act 1, ABCB1 inh 1, ROMK primary -0.13, ABCG2 block 2 and PMI act hi M6P 1.
Screening Cc1n[nH]c(=O)n1-c1cccc(C(F)(F)F)c1 returned PMI act 1, ABCB1 inh 0, ABCG2 block 2, PMI act hi M6P 1 and ROMK hit retest 0.076.
Screening CN(C(=O)c1ccc(=O)n(Cc2ccc(Cl)cc2)c1)c1ccccc1 returned PMI act 1, ABCB1 inh 1, ROMK primary 0.27, ABCG2 block 8, Cl transport mod -0.66 and PMI act hi M6P 1.
`N#Cc1cc2cc3ccccc3nc2n2c(=O)c3ccccc3nc12` gave PMI act 1, ABCB1 inh 1, ABCG2 block 6, Cl transport mod inactive, PMI act hi M6P 0.9 and ROMK hit retest 0.056*.
Screening N=C(N)SCc1cn(-c2ccccc2)nc1-c1ccc(Br)cc1 returned PMI act 0.9, ABCB1 inh 2, ROMK primary -2.1*, ABCG2 block 2, Cl transport mod 0.42, PMI act hi M6P 1 and ROMK hit retest 0.055*.
`O=C(CN(C1CCCCC1)S(=O)(=O)c1ccc(F)cc1)NCCCO` gave PMI act 1, ABCB1 inh 0, ROMK primary 0.1, ABCG2 block 7 and PMI act hi M6P 1.1.
For CC(C)CNC(=O)c1cccc(NC(=O)CCc2ccccc2)c1 the results were PMI act 0.8, ABCB1 inh 0, ROMK primary -0.96, ABCG2 block 14, Cl transport mod -0.6 and PMI act hi M6P 0.9.
`c1ccc(Oc2nc(Oc3ccccc3)nc(N3CCOCC3)n2)cc1` gave PMI act 0.9, ABCB1 inh -1, ROMK primary -3.6*, ABCG2 block 3, Cl transport mod -1, PMI act hi M6P 1 and ROMK hit retest inconclusive.
Screening COc1ccccc1/C=C/C=N/N1CCN(Cc2cccc3ccccc23)CC1 returned PMI act 0.9, ABCB1 inh 0, ROMK primary 0.42, ABCG2 block 1, Cl transport mod 0.79 and PMI act hi M6P 1.
`O=C(c1ccccc1F)N1CCN(c2ccc([N+](=O)[O-])c(N3CCOCC3)c2)CC1` gave PMI act 0.9, ABCB1 inh 1, ROMK primary 0.18, ABCG2 block 5, Cl transport mod -1.3 and PMI act hi M6P 0.8.
Screening CC(C)Sc1n[nH]c2nc3c(c(=O)n12)C1(CCCC1)Cc1ccccc1-3 returned PMI act 1.1, ABCB1 inh -1, ABCG2 block -1 and PMI act hi M6P 1.3.
Screening O=[N+]([O-])c1ccc(OCCn2cnc3ccccc32)cc1 returned PMI act 1, ABCB1 inh 2, ROMK primary -0.91, ABCG2 block 31, Cl transport mod -0.9 and PMI act hi M6P 1.1.
Screening CN(C)c1ccc(N=C/C=C2/N(C)c3ccccc3C2(C)C)cc1 returned PMI act 0.8, ABCB1 inh 3, ABCG2 block 34, Cl transport mod 0.26, PMI act hi M6P 0.8 and ROMK hit retest 0.054*.
CCCNC(=S)Nc1c(C)n(C)n(-c2ccccc2)c1=O was read as PMI act 0.9, ABCB1 inh 0, ROMK primary 0.88, ABCG2 block 12, Cl transport mod 0.54 and PMI act hi M6P 1.
For CC1CCN(S(=O)(=O)c2ccc(NC(=O)CSc3nnnn3C)cc2)CC1 the results were PMI act 0.9, ABCB1 inh 1, ABCG2 block 6, Cl transport mod -0.75 and PMI act hi M6P 0.9.
O=C1COc2ccc(C(=O)COC(=O)Cc3ccsc3)cc2N1 was read as PMI act 1, ABCB1 inh 0, ROMK primary -1.2, ABCG2 block 14, Cl transport mod -1.3 and PMI act hi M6P 1.
For O=c1c2ccccc2sn1-c1nccs1 the results were PMI act -0.1, ABCB1 inh 0, ROMK primary -3.7*, ABCG2 block 0, Cl transport mod 0.88, PMI act hi M6P 0 and ROMK hit retest 0.071.
For Cc1ccc(OCCNC(=O)Cc2ccc(F)cc2)cc1 the results were PMI act 0.9, ABCB1 inh 0, ROMK primary -1.2, ABCG2 block 8, Cl transport mod -0.57 and PMI act hi M6P 0.9.
`CCOCCCNC(=O)/C(C#N)=C/c1cc(C)c(O)c(C)c1` gave PMI act 1, ABCB1 inh 5, ROMK primary 1.5, ABCG2 block 22, Cl transport mod -0.49 and PMI act hi M6P 0.8.
For CCOC(=O)N1CCN(c2ccc(S(=O)(=O)N(Cc3ccccc3)Cc3ccccc3)cn2)CC1 the results were PMI act 0.8, ABCB1 inh 2, ABCG2 block 4, Cl transport mod -0.089, PMI act hi M6P 0.8 and ROMK hit retest 0.075.
Screening Cc1ccccc1C(=O)NNC(=S)Nc1cccc(C(F)(F)F)c1 returned PMI act 1.2, ABCB1 inh -1, ABCG2 block -3, Cl transport mod -0.012, PMI act hi M6P 1.2 and ROMK hit retest 0.064*.
`CC(=O)c1cccc(NC(=O)COC(=O)c2n[nH]c3ccccc23)c1` gave PMI act 1.1, ABCB1 inh 0, ROMK primary 0.97, ABCG2 block 5, Cl transport mod 0.0093 and PMI act hi M6P 1.
Screening COc1cccc(-n2nnnc2S(C)(=O)=O)c1 returned PMI act 0.9, ABCB1 inh 0, ROMK primary -3.5*, ABCG2 block 19, PMI act hi M6P 1 and ROMK hit retest 0.063*.
COc1cc(/C=C2\SC(=S)N(Nc3ncc(C(F)(F)F)cc3Cl)C2=O)ccc1O was read as PMI act 0.9, ABCB1 inh 2, ROMK primary -3.7*, ABCG2 block 2, Cl transport mod -0.65, PMI act hi M6P 0.8 and ROMK hit retest 0.064*.
